The record followed here is ChEMBL document CHEMBL1157097, “Humulane and germacrane sesquiterpenes from Ferula lycia” (J Nat Prod, 2010).

Some results are limits rather than exact numbers.

For assay [1], the system named is K562. The assay can be described thus: Cytotoxicity against human imitinib-resistant K562 cells by MTT assay. Type of assay: functional, cell-based. In short, it runs like this:
(§1)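 Cells grown in RPMI 1640 with 1% glutamine, 1% penicillin/streptomycin and 10% fetal calf serum, then exposed to the sesquiterpenes. Viability was read by MTT. Bone marrow came from three healthy volunteers who gave informed consent. Camptothecin was the positive control for Raji.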

The nature of assay [2]: Cytotoxicity against mouse dasatinib-resistant DA1-3b cells carrying pCDNA3-p210BCR/ABL plasmid by MTT assay. The class given is functional, cell-based. An outline of the steps:
as §1
(Tetrazolium assays rely on reduction of a dye to a coloured formazan, in cell work by metabolically active cells.)

The subject of assay [3] is Raji. Nature of the assay: Cytotoxicity against human Raji cells by MTT assay. The class given is functional, cell-based. In short, it runs like this: as §1
Assay [4] is described as follows: Cytotoxicity against human bone marrow cells by MTT assay. Type of assay: cell-based. The settings on record: Bone marrow cell. In short, it runs like this:
as §1

The mark [5] stands for this setting: Homo sapiens, K562, read-out: IC50.
Setting [6] is: Mus musculus, DA1-3b, read-out: IC50.

A word on the IC50: it is the concentration that inhibits the measured activity by half.

Turning to `C/C1=C\[C@H](OC(=O)c2ccc(O)cc2)[C@H](C(C)C)CC/C(C)=C/CC1`, the IC50 in assay [1] (setting [5]) is 25.3 µM; in assay [2] (setting [6]), 24.7 µM; in assay [3] it was 20.9 µM; in assay [4], more than 50 µM.
Regarding `COc1cc(C(=O)O[C@H]2/C=C(\C)CC/C=C(\C)CC[C@H]2C(C)C)ccc1O`, the 50% inhibitory concentration (IC50) result in assay [1] (k562) and in assay [2] (da1-3b) was “Not Active” throughout.
For `CC[C@@]1(O)C(=O)OCc2c1cc1n(c2=O)Cc2cc3ccccc3nc2-1` [CAMPTOTHECIN], the values for the IC50 in assay [1] (setting [5]), in assay [2] (setting [6]) and in assay [3] were 0.002 µM, 0.03 µM and 1 µM, respectively.
With `C/C1=C/[C@H](O)C(C)(C)CCC/C(C)=C/C[C@H]1OC(=O)c1ccc(O)cc1` [JUNIFERDIN], the IC50 was more than 50 µM in assay [1] (setting [5]) and 23.7 µM in assay [2] (setting [6]).
On to `CC(=O)O[C@H]1/C=C(/C)[C@H](OC(=O)c2ccc(O)cc2)C/C=C(\C)CCCC1(C)C` [JUNIFERININ], for which the IC50 was found to be 33 µM in assay [1] (setting [5]), 18.6 µM in assay [2] (setting [6]), 13 µM in assay [3] and 30.7 µM in assay [4].
For the molecule `COc1cc(C(=O)O[C@@H]2C/C=C(\C)CCCC(C)(C)[C@@H](O)/C=C\2C)ccc1O` [JUNIFERIN], the IC50 in assay [1] (setting [5]) is more than 50 µM; in assay [2] (setting [6]), 29 µM.
On to `C/C=C(/C)C(=O)O[C@@H]1C/C=C(\C)CCCC(C)(C)[C@@H](O)/C=C\1C` [LYCIFERIN A], for which the IC50 entry in assay [1] (k562) and in assay [2] (da1-3b) was “Not Active” in each case.
With `C/C=C(/C)C(=O)O[C@@H]1C/C=C(\C)CCCC(C)(C)[C@@H](OC(C)=O)/C=C\1C` [LYCIFERIN B], the concentration for half-maximal inhibition (IC50) in assay [1] (setting [5]) was more than 50 µM; in assay [2] (setting [6]), 45 µM.
For `C/C1=C/[C@H](O)C(C)(C)CCC/C(C)=C/C[C@H]1OC(=O)c1ccccc1` [LYCIFERIN C], the IC50 entry in assay [1] (k562) and in assay [2] (da1-3b) was “Not Active” in each case.
As for `CC(=O)O[C@H]1/C=C(/C)[C@H](OC(=O)c2ccccc2)C/C=C(\C)CCCC1(C)C` [LYCIFERIN D], the IC50 in assay [1] (setting [5]) is more than 50 µM; in assay [2] (setting [6]) it was 45 µM.
In the same order, the values of `COc1cc(C(=O)O[C@@H]2C/C=C(\C)CCCC(C)(C)[C@@H](OC(C)=O)/C=C\2C)ccc1O` [LYCIFERIN E] are 41.5 µM and 20.1 µM.
Regarding `C=C1/C=C/C(C)(C)[C@H](OC(=O)c2ccc(O)c(OC)c2)CC/C(C)=C/CC1` [VANILLOYL FERVANOL], the IC50 result in assay [1] (k562) and in assay [2] (da1-3b) was “Not Active” throughout.
